# Data: ChEMBL document CHEMBL1212900, “Falcipain inhibitors: optimization studies of the 2-pyrimidinecarbonitrile lead series” (J Med Chem, 2010)
# Assays:
# [1] = Inhibition of Plasmodium falciparum falcipain-3 expressed in Escherichia coli
# In short: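 Refolded recombinant enzyme from E. coli, 2 nM, in 100 mM sodium acetate pH 5.5 with 500 μM CHAPS and 10 mM DTT, DMSO up to 1%. H-D-Val-Leu-Arg-AFC at 150 μM final. Reaction started by enzyme addition; fluorescence monitored 1 h at room temperature. IC50 derived from percent activity plotted against inhibitor concentration.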
# [2] = Inhibition of Plasmodium falciparum falcipain-2 expressed in Escherichia coli
# In short: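 Recombinant E. coli-expressed, refolded enzyme at 0.25 nM in 100 mM sodium acetate pH 5.5, 500 μM CHAPS, 10 mM DTT, DMSO ≤1%. Substrate H-D-Val-Leu-Arg-AFC at 30 μM final. Inhibitor dilutions mixed with substrate, enzyme added last; fluorescence followed 1 h at room temperature. IC50 from percent activity versus concentration.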
# Plasmodium falciparum = assay: Antiplasmodial activity against Plasmodium falciparum W2 after 48 hrs; format: functional, organism-based; settings: W2, 48 h
# In short: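 W2 P. falciparum grown in human erythrocytes, 2% hematocrit, RPMI with 10% human serum or 0.5% AlbuMAX II; sorbitol-synchronized. Serial dilutions from DMSO stocks added at ring stage for 48 h, medium and drug renewed at 24 h. Cells fixed in 1% formaldehyde, stained with YOYO-1, parasitemia counted by flow cytometry; IC50 from percent parasitemia versus untreated controls.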
IC50 [1] [nM],IC50 [2] [nM],IC50 (Plasmodium falciparum) [nM],Structure (SMILES)
335,5,2370,CN1CCN(Cc2ccc(C(=O)NN(Cc3ccccc3)c3nc(C#N)ncc3Br)cc2)CC1
105,23,2180,CN1CCN(Cc2ccc(C(=O)NN(CCc3ccccc3)c3nc(C#N)ncc3Br)cc2)CC1
16,0.7,98,CN1CCN(Cc2ccc(C(=O)NN(CC3CC=CC3)c3nc(C#N)ncc3Br)cc2)CC1
173,2,90,CN1CCN(Cc2ccc(C(=O)NN(c3nc(C#N)ncc3Br)C3CCC3)cc2)CC1
11,< 0.5,24,CN1CCN(Cc2ccc(C(=O)NN(c3nc(C#N)ncc3Br)C3CCCC3)cc2)CC1
6,0.5,27,CN1CCN(Cc2ccc(C(=O)NN(c3nc(C#N)ncc3Br)C3CCCCC3)cc2)CC1
110,2,104,CN1CCN(Cc2ccc(C(=O)NN(c3nc(C#N)ncc3Br)C3CCCC3(C)C)cc2)CC1 (centres undefined)
45,0.9,68,CC1CCC(N(NC(=O)c2ccc(CN3CCN(C)CC3)cc2)c2nc(C#N)ncc2Br)C1 (centres undefined)
3,0.2,5,C[C@@H]1CCC[C@H]1N(NC(=O)c1ccc(CN2CCN(C)CC2)cc1)c1nc(C#N)ncc1Br
99,14,1880,CN1CCN(Cc2ccc(C(=O)NN(CC3CCCO3)c3nc(C#N)ncc3Br)cc2)CC1 (centres undefined)
75,2,193,CC1OCCC1CN(NC(=O)c1ccc(CN2CCN(C)CC2)cc1)c1nc(C#N)ncc1Br (centres undefined)
135,11,310,CN1CCN(Cc2ccc(C(=O)NN(CC3CCOCC3)c3nc(C#N)ncc3Br)cc2)CC1
180,4,721,CN1CCN(Cc2ccc(C(=O)NN(Cc3ccco3)c3nc(C#N)ncc3Br)cc2)CC1
133,2,333,CN1CCN(Cc2ccc(C(=O)NN(Cc3ccoc3)c3nc(C#N)ncc3Br)cc2)CC1
17,0.9,59,CN1CCN(Cc2ccc(C(=O)NN(c3nc(C#N)ncc3Br)C3CCOCC3)cc2)CC1
26,< 0.5,28,CC(=O)N1CCC(N(NC(=O)c2ccc(CN3CCN(C)CC3)cc2)c2nc(C#N)ncc2Br)CC1
88,8,1310,CC(=O)NC1CCC(N(NC(=O)c2ccc(CN3CCN(C)CC3)cc2)c2nc(C#N)ncc2Br)CC1 (centres undefined)
32,< 0.5,25,CCCN1CCN(c2ccc(C(=O)NN(CC(C)C)c3nc(C#N)ncc3Br)cc2)CC1
32,< 0.2,33,CC(C)CN(NC(=O)c1ccc(N2CCN(C)CC2)cc1)c1nc(C#N)ncc1Br
145,3,622,CC(C)CN(NC(=O)c1ccc(OCCN2CCOCC2)cc1)c1nc(C#N)ncc1Br
90,2,870,CC(C)CN(NC(=O)c1ccc(OCCN2CCOCC2)cc1)c1nc(C#N)ncc1Cl
53,0.2,1530,CC(C)CN(NC(=O)c1ccc(N2CCOCC2)nc1)c1nc(C#N)ncc1Br
12,0.7,21,CC(C)CN(NC(=O)c1ccc(CN2CCN(C)CC2)o1)c1nc(C#N)ncc1Br
12,0.2,10,CC(C)CN(NC(=O)c1ccc(CN2CCN(C)CC2)s1)c1nc(C#N)ncc1Br

IC50 [1] [nM],IC50 [2] [nM],IC50 (Plasmodium falciparum) [nM],Structure (SMILES)
46,1,33,CC(C)CN(NC(=O)c1cc(CN2CCN(C)CC2)on1)c1nc(C#N)ncc1Br
61,0.4,48,CC(C)CN(NC(=O)c1cc2cccc(CN3CCN(C)CC3)c2o1)c1nc(C#N)ncc1Br
29,< 0.5,30,CC(C)CN(NC(=O)c1cc2cc(CN3CCN(C)CC3)ccc2o1)c1nc(C#N)ncc1Br
107,1,76,CC(C)CN(NC(=O)c1cc2cc(OCCN3CCNCC3)ccc2o1)c1nc(C#N)ncc1Cl
38,0.2,22,CC(C)CN(NC(=O)c1ccc(-c2cccc(CN3CCN(C)CC3)c2)nc1)c1nc(C#N)ncc1Br
26,< 0.5,16,CC(C)CN(NC(=O)c1ccc(-c2ccc(CN3CCN(C)CC3)cc2)nc1)c1nc(C#N)ncc1Br
< 3,< 0.5,1,CC(C)CN(NC(=O)c1cncc(-c2ccc(CN3CCN(C)CC3)cc2)c1)c1nc(C#N)ncc1Br
4,< 0.5,2,CC(C)CN(NC(=O)c1cncc(-c2cccc(CN3CCN(C)CC3)c2)c1)c1nc(C#N)ncc1Br
5,< 0.5,17,CC(C)CN(NC(=O)c1ccc(-c2ccc(CN3CCN(C)CC3)cc2)o1)c1nc(C#N)ncc1Br
5,0.7,65,CC(C)CN(NC(=O)Cc1ccc(OCCN2CCOCC2)cc1)c1nc(C#N)ncc1Br
8,1,403,CC(C)CN(NC(=O)Cc1ccc(OCCN2CCOCC2)cc1)c1nc(C#N)ncc1Cl
5,0.8,28,CC(C)CN(NC(=O)Cc1ccc(CN2CCN(C)CC2)cc1)c1nc(C#N)ncc1Br
5,0.7,43,CC(C)CN(NC(=O)Cc1ccc(CN2CCN(C)CC2)cc1)c1nc(C#N)ncc1Cl
3,0.2,18,CCCN1CCN(Cc2ccc(CC(=O)NN(CC(C)C)c3nc(C#N)ncc3Br)cc2)CC1
6,0.7,41,CCCN1CCN(Cc2ccc(CC(=O)NN(CC(C)C)c3nc(C#N)ncc3Cl)cc2)CC1
13,3,802,CC(C)CN(NC(=O)C(C)(C)c1ccc(OCCN2CCOCC2)cc1)c1nc(C#N)ncc1Br
18,4,806,CC(C)CN(NC(=O)C(C)(C)c1ccc(OCCN2CCOCC2)cc1)c1nc(C#N)ncc1Cl
21,3,236,CC(C)CN(NC(=O)C(C)(C)c1ccc(CN2CCN(C)CC2)cc1)c1nc(C#N)ncc1Br
46,5,253,CC(C)CN(NC(=O)C(C)(C)c1ccc(CN2CCN(C)CC2)cc1)c1nc(C#N)ncc1Cl
27,6,214,CC(C)CN(c1nc(C#N)ncc1Br)N(CCCN1CCN(C)CC1)C(=O)Cc1ccccc1
78,11,108,CC(C)CN(c1nc(C#N)ncc1Cl)N(CCCN1CCN(C)CC1)C(=O)Cc1ccccc1
78,7,166,CC(C)CN(c1nc(C#N)ncc1Br)N(CCCN1CCN(C)CC1)C(=O)c1ccccc1
105,9,346,CC(C)CN(c1nc(C#N)ncc1Br)N(CCCN1CCN(C)CC1)C(=O)c1ccc(F)cc1
41,2,82,C[C@H]1CCC[C@H]1N(NC(=O)c1ccc(CN2CCN(C)CC2)cc1)c1nc(C#N)ncc1Br (relative stereo)
